According to ChEMBL document CHEMBL1155362, “Synthesis, characterization and derivatization of some novel types of mono- and bis-imidazolidineiminothiones and imidazolidineiminodithiones with antitumor, antiviral, antibacterial and antifungal activities--part I” (Eur J Med Chem, 2009):
≈ marks a conversion by molar mass, not a printed value. Calls of active or inactive are those of the source. No cut-off for these calls is given here.

What was measured:
[1] = test system: Bacillus subtilis; assay: Antibacterial activity against Bacillus subtilis NCIB 3610 at 1 mg/ml by agar disk diffusion assay; format: functional; conditions: Bacillus subtilis, NCIB 3610; read-out: DIZ
[2] = test system: HCT-116; assay: Cytotoxicity against human HCT116 cells assessed as surviving fraction after 48 hrs by SRB assay; format: functional, cell-based
How it was run: (§1)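 Cells seeded at 10⁴ cells/well and left 24 h to attach, then exposed to […] in triplicate wells per dose. Incubation 48 h, 37 °C, 5% CO₂. Cells fixed and stained with sulforhodamine B, excess dye removed with acetic acid, bound dye taken up in Tris EDTA and read on an ELISA reader. Surviving fraction plotted against concentration.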

[3] = test system: Aspergillus niger; assay: Antifungal activity against Aspergillus niger Ferm-BAM C-21 at 5 mg/ml by agar disk diffusion assay; format: functional; conditions: read-out: DIZ
How it was run: (§2)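 Fungi maintained on Czapek's Dox agar; agar well diffusion with 1 cm wells and […] of each concentration (1, 2.5, 5 mg/mL) in DMF; inhibition zone diameter measured.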

[4] = test system: Bacillus subtilis; assay: Antibacterial activity against Bacillus subtilis NCIB 3610 at 2.5 mg/ml by agar disk diffusion assay; format: functional; conditions: Bacillus subtilis, NCIB 3610; read-out: DIZ
[5] = test system: Pseudomonas aeruginosa; assay: Antibacterial activity against Pseudomonas aeruginosa NCIB 9016 at 5 mg/ml by agar disk diffusion assay; format: functional; conditions: Pseudomonas aeruginosa, NCIB 9016; read-out: DIZ
[6] = test system: Candida albicans; assay: Antifungal activity against Candida albicans IMRU 3669 at 5 mg/ml by agar disk diffusion assay; format: functional; conditions: for zone of inhibition at 5000 µg/mL: Candida albicans, IMRU 3669, read-out: DIZ; how it was run: as §2
[7] = Antitumor activity against mouse EAC cells assessed as inhibition of cell viability at 25 ug/ml after 2 hrs by trypan blue exclusion assay; format: functional; conditions: Ehrlich
How it was run: (§3)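 EAC cells aspirated from ascitic fluid of inoculated mice and diluted in saline; 0.1 mL cell suspension, 0.8 mL RPMI 1640 and 0.1 mL compound (25, 50 or 100) incubated 2 h at 37 °C; non-viable cells counted by trypan blue exclusion; % non-viable = dead/total × 100.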

[8] = test system: Bacillus subtilis; assay: Antibacterial activity against Bacillus subtilis NCIB 3610 at 5 mg/ml by agar disk diffusion assay; format: functional; conditions: Bacillus subtilis, NCIB 3610; read-out: DIZ
[9] = test system: U-251; assay: Cytotoxicity against human U251 cells assessed as surviving fraction after 48 hrs by SRB assay; format: functional, cell-based; how it was run: as §1
[10] = test system: Candida albicans; assay: Antifungal activity against Candida albicans IMRU 3669 at 2.5 mg/ml by agar disk diffusion assay; format: functional; conditions: read-out: DIZ; how it was run: as §2
[11] = Antitumor activity against mouse EAC cells assessed as inhibition of cell viability at 50 ug/ml after 2 hrs by trypan blue exclusion assay; format: functional; conditions: Ehrlich; how it was run: as §3
[12] = test system: Pseudomonas aeruginosa; assay: Antibacterial activity against Pseudomonas aeruginosa NCIB 9016 at 2.5 mg/ml by agar disk diffusion assay; format: functional; conditions: Pseudomonas aeruginosa, NCIB 9016; read-out: DIZ
[13] = test system: HepG2; assay: Cytotoxicity against human HepG2 cells assessed as surviving fraction after 48 hrs by SRB assay; format: functional, cell-based; conditions: Homo sapiens, HepG2, 48 h; read-out: IC50; how it was run: as §1
[14] = test system: HeLa; assay: Cytotoxicity against human HeLa cells assessed as surviving fraction after 48 hrs by SRB assay; format: functional, cell-based; conditions: Homo sapiens, HeLa, 48 h; read-out: IC50; how it was run: as §1
[15] = test system: MCF7; assay: Cytotoxicity against human MCF7 cells assessed as surviving fraction after 48 hrs by SRB assay; format: functional, cell-based; how it was run: as §1
[16] = test system: Candida albicans; assay: Antifungal activity against Candida albicans IMRU 3669 at 1 mg/ml by agar disk diffusion assay; format: functional; conditions: read-out: DIZ; how it was run: as §2
[17] = Antitumor activity against mouse EAC cells assessed as inhibition of cell viability at 100 ug/ml after 2 hrs by trypan blue exclusion assay; format: functional; conditions: Ehrlich; how it was run: as §3
[18] = test system: Bacillus subtilis; assay: Antibacterial activity against Bacillus subtilis NCTC 1040 at 5 mg/ml by agar disk diffusion assay; format: functional; conditions: read-out: DIZ
[19] = test system: Human alphaherpesvirus 1; assay: Antiviral activity against HSV1 infected african green monkey Vero cells at 10^-4 dilution of 5 mg/ml by plaque formation assay; format: functional
How it was run: (§4)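 Compound dilutions prepared from a 5 mg/mL DMSO stock, using the maximum non-toxic dilution for Vero cells over 3 days; 0.1 mL virus (10³) mixed with 0.1 mL compound for 1 h at room temperature; mixture inoculated onto washed Vero monolayers in 12-well plates and adsorbed at 37 °C; 2× MEM/agarose overlay applied; read-out % reduction in plaque count versus untreated virus control.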

[20] = test system: Coxsackievirus B4; assay: Antiviral activity against Coxsackievirus B4 infected african green monkey Vero cells at 10^-4 dilution of 5 mg/ml by plaque formation assay; format: functional, organism-based; how it was run: as §4
[21] = test system: Escherichia coli; assay: Antibacterial activity against Escherichia coli NCTC 10416 at 5 mg/ml by agar disk diffusion assay; format: functional; conditions: read-out: DIZ
[22] = test system: Salmonella typhi; assay: Antibacterial activity against Salmonella typhi NCIMB 9331 at 5 mg/ml by agar disk diffusion assay; format: functional, Salmonella enterica subsp. enterica serovar Typhi; conditions: Salmonella enterica, read-out: DIZ
[23] = test system: Hepatovirus A; assay: Antiviral activity against Hepatitis A virus infected african green monkey Vero cells at 10^-4 dilution of 5 mg/ml by plaque formation assay; format: functional; how it was run: as §4
[24] = test system: Pseudomonas aeruginosa; assay: Antibacterial activity against Pseudomonas aeruginosa NCIB 9016 at 1 mg/ml by agar disk diffusion assay; format: functional; conditions: Pseudomonas aeruginosa, NCIB 9016; read-out: DIZ
[25] = test system: Staphylococcus aureus; assay: Antibacterial activity against Staphylococcus aureus NCTC 7447 at 5 mg/ml by agar disk diffusion assay; format: functional; conditions: read-out: DIZ
[26] = test system: Aspergillus niger; assay: Antifungal activity against Aspergillus niger IMI 31726 at 5 mg/ml by agar disk diffusion assay; format: functional; conditions: read-out: DIZ
[27] = test system: Aspergillus niger; assay: Antifungal activity against Aspergillus niger Ferm-BAM C-21 at 2.5 mg/ml by agar disk diffusion assay; format: functional; conditions: read-out: DIZ; how it was run: as §2

| SMILES | zone of inhibition at 1000 µg/mL [1] | zone of inhibition at 2500 µg/mL [4] | zone of inhibition at 5000 µg/mL [5] | zone of inhibition at 5000 µg/mL [6] | inhibition at 25 µg/mL [7] | zone of inhibition at 5000 µg/mL [8] | zone of inhibition at 2500 µg/mL [10] | inhibition at 50 µg/mL [11] | zone of inhibition at 2500 µg/mL [12] | IC50 [13] | IC50 [14] | inhibition at 100 µg/mL [17] | zone of inhibition at 5000 µg/mL [18] | Activity [19] | Activity [20] | zone of inhibition at 5000 µg/mL [21] | zone of inhibition at 5000 µg/mL [22] | Activity [23] | further results |
| --- | --- | --- | --- | --- | --- | --- | --- | --- | --- | --- | --- | --- | --- | --- | --- | --- | --- | --- | --- |
| CCOc1ccc(N2C(=O)N(c3c(CC)cc(Cc4cc(CC)c(N5C(=N)C(=S)N(c6ccc(OCC)cc6)C5=O)c(CC)c4)cc3CC)C(=N)C2=S)cc1 | 13 mm | 14 mm | 15 mm | 15 mm | 60% | 15 mm | 14 mm | 80% | 13 mm | 5.44 µg/mL (≈ 7.02 µM) | 2.42 µg/mL (≈ 3.12 µM) | 90% | – | – | – | – | – | – | IC50 ([2]; Homo sapiens, HCT-116, 48 h, read-out: IC50): 4.36 µg/mL (≈ 5.63 µM); zone of inhibition at 5000 µg/mL [3]: 13 mm; IC50 ([9]; Homo sapiens, U-251, 48 h, read-out: IC50): 1.01 µg/mL (≈ 1.3 µM); IC50 ([15]; Homo sapiens, MCF7, 48 h, read-out: IC50): 2.15 µg/mL (≈ 2.77 µM); zone of inhibition at 1000 µg/mL [16]: 12 mm |
| N=C1C(=S)N(c2ccc(Br)cc2)C(=O)N1c1ccc2c(c1)Cc1ccccc1-2 | – | – | – | 13 mm | – | – | – | – | – | – | – | – | 13 mm | inactive | inactive | 14 mm | 16 mm | inactive | – |
| N=C1C(=S)N(c2ccc(Cl)c(Cl)c2)C(=O)N1c1ccc(Oc2ccc(N3C(=N)C(=S)N(c4ccc(Cl)c(Cl)c4)C3=O)cc2)cc1 | 15 mm | 19 mm | 20 mm | 18 mm | – | 20 mm | 17 mm | – | 18 mm | – | – | – | – | – | – | – | – | – | zone of inhibition at 1000 µg/mL [24]: 15 mm |
| N=C1C(=S)N(c2ccc(I)cc2)C(=O)N1c1cc(Cl)c(Cl)cc1Cl | – | – | – | 17 mm | – | – | – | – | – | – | – | – | 17 mm | inactive | inactive | 16.5 mm | 17 mm | 40% | zone of inhibition at 5000 µg/mL [25]: 18 mm; zone of inhibition at 5000 µg/mL [26]: 20 mm |
| N=C1C(=S)N(c2ccc(Cl)c(Cl)c2)C(=O)N1c1ccc(Cl)cc1 | 13 mm | 13 mm | 18 mm | 17 mm | – | 14 mm | 13 mm | – | 16 mm | – | – | – | 16 mm | inactive | inactive | 19 mm | 17 mm | inactive | zone of inhibition at 5000 µg/mL [3]: 17 mm; diameter of the inhibition zone (DIZ) [6]: 14 mm; zone of inhibition at 5000 µg/mL [25]: 16 mm; zone of inhibition at 1000 µg/mL [24]: 15 mm; zone of inhibition at 5000 µg/mL [26]: 21 mm; zone of inhibition at 2500 µg/mL [27]: 15 mm |
| N#CC(=S)Nc1ccc(Cl)c(Cl)c1 | – | – | 19 mm | – | – | – | – | – | – | – | – | – | – | – | – | – | – | – | – |
| O=c1n(-c2ccc(Cl)cc2)c2nc3ccccc3nc2n1-c1ccc(Cl)c(Cl)c1 | – | – | – | – | 30% | – | – | 70% | – | 7.11 µg/mL (≈ 16.1 µM) | 7.38 µg/mL (≈ 16.7 µM) | 95% | – | – | – | – | – | – | IC50 ([2]; hct-116): Not Active; IC50 ([9]; u-251): Not Active; IC50 ([15]; mcf7): Not Active |
| Cc1ccc(-n2c(=O)n(-c3ccc(Cl)cc3)c3nc4cc(C)ccc4nc32)cc1 | – | – | – | – | 35% | – | – | 60% | – | 4.43 µg/mL (≈ 11.1 µM) | 8.32 µg/mL (≈ 20.8 µM) | 90% | – | – | – | – | – | – | IC50 ([2]; hct-116): Not Active; IC50 ([9]; u-251): Not Active; IC50 ([15]; mcf7): Not Active |
